Experimental data: ChEMBL document CHEMBL3861983, “Synthesis and biological evaluation of the codrug of Leonurine and Aspirin as cardioprotective agents” (Bioorg Med Chem Lett, 2016)
The source made the active and inactive calls.

Legend:
Format in all cases: functional, cell-based
H9c2 [1] = test: Cardioprotective activity against hypoxia-induced cytotoxicity in rat H9c2 cells assessed as increase in cell viability at 0.1 to 100 uM preincubated for 8 hrs followed by H2O2 addition for 2 hrs by MTT assay
Summary of the method: (§1)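 H9c2 cells were pretreated with compound for 8 h, then exposed to H2O2 (40 mM) in culture medium for 2 h. Viability was read by MTT at 0.1, 1, 10 and 100 μM, relative to untreated control and H2O2-only model groups. Values are mean ± SEM of more than three independent experiments.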

[2] = Cardioprotective activity against hypoxia-induced oxidative stress in rat H9c2 cells assessed as antioxidant activity by measuring increase in SOD activity at 1 uM preincubated for 8 hrs followed by H2O2 addition for 2 hrs by spectrophotometry
Summary of the method: (§2)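 H9c2 cells were pretreated with compound for 8 h, then given H2O2 (40 mM) in medium for 2 h. Measured read-outs were LDH leakage into the culture supernatant, MDA level, and SOD and catalase activities. Values are mean ± SEM of more than three independent experiments, versus model and control groups.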

[3] = Cardioprotective activity against hypoxia-induced oxidative stress in rat H9c2 cells assessed as antioxidant activity by measuring reduction in MDA levels at 1 uM preincubated for 8 hrs followed by H2O2 addition for 2 hrs by spectrophotometry; summary of the method: as §2
[4] = Cardioprotective activity against hypoxia-induced oxidative stress mediated inflammation in rat H9c2 cells assessed as suppression of IL-1beta in supernatant at 1 uM preincubated for 8 hrs followed by H2O2 addition for 2 hrs by ELISA
Summary of the method: (§3)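 TNF-α, IL-6 and IL-1β in the culture supernatant were quantified with ELISA kits. H9c2 cells were pretreated with compound for 8 h, then given 2 h H2O2 (40 mM). Values are mean ± SEM of more than three independent experiments, versus the H2O2 model group.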

[5] = Cardioprotective activity against hypoxia-induced oxidative stress mediated inflammation in rat H9c2 cells assessed as suppression of TNF-alpha in supernatant at 1 uM preincubated for 8 hrs followed by H2O2 addition for 2 hrs by ELISA; summary of the method: as §3
[6] = Cardioprotective activity against hypoxia-induced oxidative stress mediated inflammation in rat H9c2 cells assessed as suppression of IL-1beta in supernatant at 1 uM preincubated for 8 hrs followed by H2O2 addition for 2 hrs in presence of aspirin by ELISA; summary of the method: as §3
H9c2 [7] = test: Cardioprotective activity against hypoxia-induced cytotoxicity in rat H9c2 cells assessed as increase in cell viability at 1 uM preincubated for 8 hrs followed by H2O2 addition for 2 hrs by MTT assay; summary of the method: as §1
[8] = Cardioprotective activity against hypoxia-induced oxidative stress mediated inflammation in rat H9c2 cells assessed as suppression of IL-6 in supernatant at 1 uM preincubated for 8 hrs followed by H2O2 addition for 2 hrs in presence of aspirin by ELISA; summary of the method: as §3
[9] = Cardioprotective activity against hypoxia-induced oxidative stress in rat H9c2 cells assessed as reduction in MDA levels at 1 uM preincubated for 8 hrs followed by H2O2 addition for 2 hrs in presence of aspirin by spectrophotometry; summary of the method: as §2
[10] = Cardioprotective activity against hypoxia-induced oxidative stress mediated inflammation in rat H9c2 cells assessed as suppression of IL-6 in supernatant at 1 uM preincubated for 8 hrs followed by H2O2 addition for 2 hrs by ELISA; summary of the method: as §3
[11] = Cardioprotective activity against hypoxia-induced oxidative stress in rat H9c2 cells assessed as antioxidant activity by measuring increase in catalase activity at 1 uM preincubated for 8 hrs followed by H2O2 addition for 2 hrs by spectrophotometry; summary of the method: as §2
[12] = Cardioprotective activity against hypoxia-induced oxidative stress mediated inflammation in rat H9c2 cells assessed as suppression of TNF-alpha in supernatant at 1 uM preincubated for 8 hrs followed by H2O2 addition for 2 hrs in presence of aspirin by ELISA; summary of the method: as §3
[13] = Cardioprotective activity against hypoxia-induced oxidative stress in rat H9c2 cells assessed as antioxidant activity by measuring increase in SOD activity at 1 uM preincubated for 8 hrs followed by H2O2 addition for 2 hrs in presence of aspirin by spectrophotometry; summary of the method: as §2
[14] = Cardioprotective activity against hypoxia-induced oxidative stress in rat H9c2 cells assessed as reduction in MDA levels at 1 uM preincubated for 8 hrs followed by H2O2 addition for 2 hrs in presence of leonurine by spectrophotometry; summary of the method: as §2
[15] = Cardioprotective activity against hypoxia-induced oxidative stress in rat H9c2 cells assessed as antioxidant activity by measuring increase in SOD activity at 1 uM preincubated for 8 hrs followed by H2O2 addition for 2 hrs in presence of leonurine by spectrophotometry; summary of the method: as §2
[16] = Cardioprotective activity against hypoxia-induced oxidative stress mediated inflammation in rat H9c2 cells assessed as suppression of TNF-alpha in supernatant at 1 uM preincubated for 8 hrs followed by H2O2 addition for 2 hrs in presence of leonurine by ELISA; summary of the method: as §3
[17] = Cardioprotective activity against hypoxia-induced oxidative stress mediated inflammation in rat H9c2 cells assessed as suppression of IL-6 in supernatant at 1 uM preincubated for 8 hrs followed by H2O2 addition for 2 hrs in presence of leonurine by ELISA; summary of the method: as §3
[18] = Cardioprotective activity against hypoxia-induced oxidative stress mediated inflammation in rat H9c2 cells assessed as suppression of IL-1beta in supernatant at 1 uM preincubated for 8 hrs followed by H2O2 addition for 2 hrs in presence of leonurine by ELISA; summary of the method: as §3
H9c2 [19] = test: Cardioprotective activity against hypoxia-induced cytotoxicity in rat H9c2 cells assessed as increase in cell viability at 0.1 uM preincubated for 8 hrs followed by H2O2 addition for 2 hrs by MTT assay; summary of the method: as §1
[20] = Cardioprotective activity against hypoxia-induced apoptosis in rat H9c2 cells assessed as increase in Bcl-2 expression at 0.1 uM preincubated for 8 hrs followed by H2O2 addition for 2 hrs by Western blotting analysis
Summary of the method: (§4)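 Bax and Bcl-2 protein expression was measured in H9c2 cells pretreated with compound for 8 h, then injured with H2O2 (40 mM) for 2 h. Levels were compared with control and H2O2 model groups. Values are mean ± SEM of more than three independent experiments.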

[21] = Cardioprotective activity against hypoxia-induced apoptosis in rat H9c2 cells assessed as reduction in Bax expression at 0.1 uM preincubated for 8 hrs followed by H2O2 addition for 2 hrs by Western blotting analysis; summary of the method: as §4
[22] = Cardioprotective activity against hypoxia-induced oxidative stress in rat H9c2 cells assessed as antioxidant activity by measuring increase in SOD activity at 0.1 uM preincubated for 8 hrs followed by H2O2 addition for 2 hrs by spectrophotometry; summary of the method: as §2
[23] = Cardioprotective activity against hypoxia-induced oxidative stress mediated inflammation in rat H9c2 cells assessed as suppression of TNF-alpha in supernatant at 0.1 uM preincubated for 8 hrs followed by H2O2 addition for 2 hrs by ELISA; summary of the method: as §3
[24] = Cardioprotective activity against hypoxia-induced apoptosis in rat H9c2 cells assessed as reduction in total apoptotic cells at 0.1 uM preincubated for 8 hrs followed by H2O2 addition for 2 hrs by Annexin-V FITC/propidium iodide staining based flow cytometry
Summary of the method: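 After 8 h compound pretreatment, H9c2 cells got a 2 h H2O2 (40 mM) insult. They were stained with Annexin V-FITC/PI and analysed by flow cytometry, counting total apoptotic cells including necrotic cells. Values are mean ± SEM of more than three independent experiments, versus model and control groups.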

[25] = Cardioprotective activity against hypoxia-induced oxidative stress in rat H9c2 cells assessed as antioxidant activity by measuring reduction in LDH leakage in supernatant at 0.1 uM preincubated for 8 hrs followed by H2O2 addition for 2 hrs by spectrophotometry; summary of the method: as §2
[26] = Cardioprotective activity against hypoxia-induced oxidative stress mediated inflammation in rat H9c2 cells assessed as suppression of IL-1beta in supernatant at 0.1 uM preincubated for 8 hrs followed by H2O2 addition for 2 hrs by ELISA; summary of the method: as §3
[27] = Cardioprotective activity against hypoxia-induced oxidative stress mediated inflammation in rat H9c2 cells assessed as suppression of IL-6 in supernatant at 0.1 uM preincubated for 8 hrs followed by H2O2 addition for 2 hrs by ELISA; summary of the method: as §3
H9c2 [28] = test: Increase in No level in rat H9c2 cells at 0.1 uM preincubated for 8 hrs followed by H2O2 addition for 2 hrs by ELISA
Summary of the method: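 NO concentration was measured in the culture supernatant of H9c2 cells. Cells were pretreated with compound for 8 h before 2 h H2O2 (40 mM) exposure. Values are mean ± SEM of more than three independent experiments, versus the model group.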

[29] = Cardioprotective activity against hypoxia-induced oxidative stress in rat H9c2 cells assessed as antioxidant activity by measuring reduction in MDA levels at 0.1 uM preincubated for 8 hrs followed by H2O2 addition for 2 hrs by spectrophotometry; summary of the method: as §2
[30] = Cardioprotective activity against hypoxia-induced oxidative stress in rat H9c2 cells assessed as antioxidant activity by measuring increase in catalase activity at 0.1 uM preincubated for 8 hrs followed by H2O2 addition for 2 hrs by spectrophotometry; summary of the method: as §2

Measured: Activity

COc1cc(C(=O)OCCCCNC(=N)N)cc(OC)c1OC(=O)CCNC(=O)c1ccccc1O
active: H9c2 [1]

COc1cc(C(=O)OCCCCNC(=N)N)cc(OC)c1O
active: [2] | [3] | [4] | [5] | [6] | H9c2 [7] | [8] | [9] | [10] | [11] | [12] | [13]

CC(=O)Oc1ccccc1C(=O)O
active: [2] | [3] | [4] | [14] | [5] | H9c2 [7] | [15] | [10] | [16] | [11] | [17] | [18]

COc1cc(C(=O)OCCCCNC(=N)N)cc(OC)c1OC(=O)CCNC(=O)c1ccccc1OC(C)=O
active: H9c2 [19] | [20] | [21] | [22] | [23] | [24] | [25] | [26] | [27] | H9c2 [28] | [29] | [30]
